Screening results (PubChem BioAssay)
T cruzi inh: inhibitors of intracellular T. cruzi growth, primary screen, luminescence, NIH3T3 host cells | T. cruzi beta-gal in NIH3T3, 90 h | inhibition, % (concentration not given with the values) | 300,000 compounds, 1.4% hits;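 active means mean inhibition across valid replicates above about 55%, limit read from the data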;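 further: signal also drops with host cell toxicity which is not excluded here; 0% = plate median of DMSO wells and 100% = zero luminescence signal; higher percent means less beta-gal luminescence so fewer parasites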
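Incubation – ≥90 h infection period, 3 h prior cell attachment · System – NIH/3T3 fibroblasts plus reporter T. cruzi · Doses – compound pinned at 50 nL/well, DMSO · Read-out basis – percent inhibition of parasite-derived β-gal signal · Signal – luminescent β-galactosidase signal after 60 min lysis · Also added – 5000 T. cruzi trypomastigotes/well · Medium – Low-serum DMEM with 2% FBS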
Redox H2O2 prof: compounds producing H2O2 with reducing agent – biochemical, NIH compound library profiling, artefact control for MLSCN library redox annotation, primary screen. 200,000 compounds, 0.03% hits. activation, % at 10 µM. DTT-dependent redox cycling H2O2, phenol red/HRP absorbance; 100% = 100 µM peroxide control, 0% = buffer;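 active means activation of at least 50% relative to the plate's high and low controls in the primary single-dose screen; inactive means activation below 50%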;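 further: compound incubated with DTT at 0.8 mM final as the reducing agent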
Lipid droplet: inhibitors of hepatocyte lipid droplet formation, primary screen, imaging, high-throughput imaging, BODIPY stain; 240,000 compounds, 0.4% hits; AID 1656, 2009; inhibition, % at 6.5 µM; AML12 mouse hepatocytes, oleate lipid droplets;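 active means lipid droplet intensity inhibited by at least 50%, with more than 500 cells counted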
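Assay system: AML12 mouse liver cells | Compound: 6.5 µM single-point dosing | Schedule: Overnight exposure | Technique: Fluorescence imaging, 20x objective, two fields per well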
Lmaj promast: Leishmania major promastigote growth inhibition, primary screen; Leishmania major promastigotes, resazurin fluorescence viability; inhibition, % at 10 µM; 200,000 compounds, 9% hits; AID 1063, 2008; in the data active means inhibition above about 50%;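 further: promastigotes grown with compound for 44 hours at 28 °C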
MPTP block: mitochondrial permeability transition pore inhibitors, primary screen, biochemical, isolated mouse mitochondria, absorbance; AID 602449, 2012; inhibition, % at 10 µM; Ca2+ swelling absorbance, 30 min; 360,000 compounds, 1.4% hits;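 active means inhibition of 50% or more, scaled per plate between neutral and stimulator controls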;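 further: 0% = DMSO wells given calcium and 100% = 1 mM EGTA wells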
Starred values were filed as active, the others as inactive; · = no result given. Many of the other results were omitted from the sample, so hits are more common in it than they were.

SMILES	T cruzi inh	Redox H2O2 prof	Lipid droplet	Lmaj promast	MPTP block
Cc1ccc2nc(N(CCCN(C)C)C(=O)c3ccc(S(=O)(=O)N4CCOCC4)cc3)sc2c1	60*	·	-3	·	0
COc1ccc(N/N=C(/C#N)S(=O)(=O)c2nsc(C)c2C#N)cc1	-12	0	5	-7	1
COc1ccc(CNCc2ccc(C(F)(F)F)cc2)cc1OC	-13	·	2	·	1
CC(C)n1c(Nc2ccccc2)nc2ccccc21	-18	1	-1	9	-4
CCOC(=O)c1c(S(=O)(=O)NCc2ccc(C)o2)c(C)n(C)c1C	-8	·	-1	·	0
N=c1n(Cc2ccccc2)c2ccccc2n1CC(O)c1ccco1 (stereo unspecified)	-33	0	·	89*	-2
O=[N+]([O-])c1ccc2nc(NS(=O)(=O)c3ccccc3[N+](=O)[O-])sc2c1	-26	·	5	·	23
N#Cc1cccc(NC(=O)c2cc(C3CCCCN3C(=O)c3cccs3)on2)c1 (stereo unspecified)	·	·	·	·	0
COCCNC(=O)c1onc(CSc2cc(C)cc(C)c2)c1C(=O)NCCOC	-4	·	·	·	0
Cc1ccc(C(=O)N/C(=C\c2cn(C)c3ccccc23)C(=O)NCCN2CCOCC2)cc1	-7	·	-27	·	0
CC(=O)N(c1nc(CCl)cs1)c1cccc(C)c1C	-14	0	16	-4	1
CCCCn1nnc(NC(=O)c2ccc(-c3cccc([N+](=O)[O-])c3)o2)n1	12	0	2	56*	·
COc1cc(/C=C(\C#N)C(=O)NCC2CCCO2)ccc1OCCC(C)C (stereo unspecified)	-1	·	-15	·	2
CCC(/C=C1\Sc2ccc(OC)cc2N1CC)=C\c1sc2ccc(OC)cc2[n+]1CCCS(=O)(=O)[O-]	25	0	-54	100*	7
Cn1c(NCCN2CCCC2)nc2cc(-c3ccsc3)sc2c1=O	·	·	·	·	-3
CC(C)c1onc(C(=O)N2CCN(C(c3ccccc3)c3ccccc3)CC2)c1[N+](=O)[O-]	57*	0	-2	22	-2
CCOc1ccc(Oc2c(/C=N/NC(=O)COc3ccccc3OC)c(C)nn2-c2ccccc2)cc1	32	-1	·	39	2
Cc1nn(-c2ccccc2)c(C)c1/C=N/NC(=O)CSc1nnc(SCc2cccc3ccccc23)s1	21	0	17	97*	4
COc1ccc(Oc2nc(-c3ccccn3)nc3ccccc23)cc1	11	·	1	·	0
O=C(COc1ccc2c(c1)CCC2)N1CCN(c2cccc(C(F)(F)F)c2)CC1	7	1	-2	65*	7
O=C(O)c1ccc(NC2=C(Cl)C(=O)c3ccccc3C2=O)cc1	55*	·	31	·	7
Cc1ccc(S(=O)(=O)N(CC(=O)NCc2ccco2)Cc2ccccc2F)cc1	33	2	-21	93*	-4
CSc1nnc(-c2sc3cc(Cl)ccc3c2Cl)n1C	-2	1	10	9	1
O=[N+]([O-])c1ccc2c(c1)ncn2-c1ccccc1	-7	0	12	1	-1
O=C(CCS(=O)(=O)c1cccc2nonc12)NCc1ccc(Cl)cc1	-1	1	-13	-2	0
SMILES	T cruzi inh	Redox H2O2 prof	Lipid droplet	Lmaj promast	MPTP block
O=C(Nc1ccccc1N1CCCC1)c1ccc([N+](=O)[O-])o1	62*	·	3	·	0
CC(=O)Nc1ccc(NC(=O)COC(=O)C2(c3ccc(Cl)cc3)CCCC2)cc1	41	0	14	74*	5
CCOCCCNC(=S)N1CCN(Cc2ccc3c(c2)OCO3)CC1	-13	0	25	74*	2
COc1ccc(OCCOCC(O)CN2CCOCC2)cc1 (stereo unspecified)	4	2	·	-4	0
COc1ccc(NC(=O)Cn2nnc(-c3ccc(CN4CCOCC4)cc3)n2)c(OC)c1	10	0	·	83*	-1
COc1ccc(CCC(=O)Nc2cccc(S(=O)(=O)N3CCCCCC3)c2)cc1OC	·	·	·	·	0
O=C1C2C(C(=O)N1/N=C/c1ccc([N+](=O)[O-])o1)C1C=CC2C12CC2 (stereo unspecified)	15	0	-37	90*	1
CN(C)CCCN1C(=O)c2cccc3c([N+](=O)[O-])ccc(c23)C1=O	·	0	8	100*	0
Nc1ncnc(Nc2cc(Cl)cc(Cl)c2)c1[N+](=O)[O-]	-3	1	-6	55*	1
CCn1ncc(/C=N\NC(=O)c2csc3ccccc23)c1C	-22	-4	·	62*	-1
Cc1ccccc1CSc1nc2n(n1)C(c1cccs1)C1=C(CCCC1=O)N2 (stereo unspecified)	12	0	0	58*	-1
c1ccc(-c2cn(-c3ccccc3)c3[n+]2CCS3)cc1	68*	-1	4	17	-4
O=C(Nc1cccc(Cl)c1)Nc1ccon1	21	·	-2	·	18
CCCN(Cc1nnc(-c2ccccc2Cl)o1)C(=O)c1cc([N+](=O)[O-])cc([N+](=O)[O-])c1	68*	0	2	98*	-15
COc1ccc(NC(=O)CCN2CCN(S(=O)(=O)c3ccc(Br)cc3)CC2)cc1	8	·	-1	·	-2
O=C(N/N=C/c1sc(N2CCOCC2)nc1-c1ccccc1)c1ccccc1Cl	28	0	·	2	-2
N#Cc1c(NC(=S)NC(=O)c2ccccc2)sc2c1CCN(CCc1ccccc1)C2	71*	0	14	27	·
CCCCCN(C(=O)CN1CCC(Cc2ccccc2)CC1)c1c(N)n(CCCC)c(=O)[nH]c1=O	14	-2	12	2	-1
Clc1cccc(CNCCNCc2cccc(Cl)c2)c1	6	-1	-3	75*	1
c1cnn(-c2cncc(-n3cccn3)n2)c1	-5	-1	8	1	0
CC1CCc2cc(F)ccc2N1S(=O)(=O)c1ccc(F)cc1 (stereo unspecified)	-3	·	4	·	0
CN1/C(=C/C(=O)c2nc(S(C)(=O)=O)ncc2Cl)C(C)(C)c2ccccc21	40	0	·	83*	0
Cn1c(C(=O)O)c(S(=O)(=O)c2ccc(Cl)cc2)c2ccccc21	-6	·	-1	·	0
